Assay results taken from ChEMBL document CHEMBL1147862, “Studies on synthesis and pharmacological activities of 3,6-disubstituted-1,2,4-triazolo[3,4-b]-1,3,4-thiadiazoles and their dihydro analogues” (2007).

What was measured:
Type in all cases: functional
[1] = system: Candida albicans; assay: Antifungal activity against Candida albicans at 30 ug/ml by paper disc method; conditions: read-out: IZ
[2] = system: Escherichia coli; assay: Antibacterial activity against Escherichia coli at 20 ug/ml by agar plate diffusion technique; conditions: read-out: IZ
[3] = system: Pseudomonas aeruginosa; assay: Antibacterial activity against Pseudomonas aeruginosa at 20 ug/ml by agar plate diffusion technique; conditions: read-out: IZ
[4] = system: Staphylococcus aureus; assay: Antibacterial activity against Staphylococcus aureus at 30 ug/ml by agar plate diffusion technique; conditions: read-out: IZ
[5] = system: Rattus norvegicus; assay: Antiinflammatory activity in Wistar Albino rat assessed as inhibition of carrageenan-induced paw oedema at 20 mg/kg after 1 hr relative to control
In short: (§1)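 Wistar albino rats, 150–200 g, six per group, dosed orally with a 20 mg/kg suspension; control gets 0.1 ml 1% gum acacia. After 30 min, 0.1 ml 1% carrageenan in saline is injected subplantar into the right hind paw. Paw volume is read by plethysmograph at 0–4 h. Inhibition = 100(1 − Vtest/Vcontrol) on mean volume increase.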

[6] = system: Pseudomonas aeruginosa; assay: Antibacterial activity against Pseudomonas aeruginosa at 10 ug/ml by agar plate diffusion technique; conditions: read-out: IZ
[7] = system: Bacillus subtilis; assay: Antibacterial activity against Bacillus subtilis at 20 ug/ml by agar plate diffusion technique; conditions: read-out: IZ
[8] = system: Mus musculus; assay: Analgesic activity in Swiss mouse assessed as increase in reaction time at 20 mg/kg, po after 30 mins by Eddy's hot plate technique
In short: (§2)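 Swiss mice of either sex, 25–35 g, placed one at a time on a hot plate held at 55 °C. End point is paw licking or jumping, whichever comes first, with a 15 s cut-off to avoid paw injury. Reaction time is recorded and reported as percent increase in reaction time.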

[9] = system: Candida albicans; assay: Antifungal activity against Candida albicans at 10 ug/ml by paper disc method; conditions: read-out: IZ
[10] = system: Escherichia coli; assay: Antibacterial activity against Escherichia coli at 30 ug/ml by agar plate diffusion technique; conditions: read-out: IZ
[11] = system: Staphylococcus aureus; assay: Antibacterial activity against Staphylococcus aureus at 20 ug/ml by agar plate diffusion technique; conditions: read-out: IZ
[12] = system: Bacillus subtilis; assay: Antibacterial activity against Bacillus subtilis at 10 ug/ml by agar plate diffusion technique; conditions: read-out: IZ
[13] = system: Mus musculus; assay: Analgesic activity in Swiss mouse assessed as increase in reaction time at 20 mg/kg, po after 90 mins by Eddy's hot plate technique; in short: as §2
[14] = system: Rattus norvegicus; assay: Antiinflammatory activity in Wistar Albino rat assessed as inhibition of carrageenan-induced paw oedema at 20 mg/kg after 3 hrs relative to control; in short: as §1
[15] = system: Aspergillus niger; assay: Antifungal activity against Aspergillus niger at 10 ug/ml by paper disc method; conditions: read-out: IZ
[16] = system: Staphylococcus aureus; assay: Antibacterial activity against Staphylococcus aureus at 10 ug/ml by agar plate diffusion technique; conditions: read-out: IZ
[17] = system: Candida albicans; assay: Antifungal activity against Candida albicans at 20 ug/ml by paper disc method; conditions: read-out: IZ
[18] = system: Escherichia coli; assay: Antibacterial activity against Escherichia coli at 10 ug/ml by agar plate diffusion technique; conditions: read-out: IZ
[19] = system: Mus musculus; assay: Analgesic activity in Swiss mouse assessed as increase in reaction time at 20 mg/kg, po after 60 mins by Eddy's hot plate technique; in short: as §2
[20] = system: Rattus norvegicus; assay: Antiinflammatory activity in Wistar Albino rat assessed as inhibition of carrageenan-induced paw oedema at 20 mg/kg after 2 hrs relative to control; in short: as §1
[21] = system: Aspergillus niger; assay: Antifungal activity against Aspergillus niger at 20 ug/ml by paper disc method; conditions: read-out: IZ
[22] = system: Rattus norvegicus; assay: Antiinflammatory activity in Wistar Albino rat assessed as inhibition of carrageenan-induced paw oedema at 20 mg/kg after 4 hrs relative to control; in short: as §1
[23] = system: Pseudomonas aeruginosa; assay: Antibacterial activity against Pseudomonas aeruginosa at 30 ug/ml by agar plate diffusion technique; conditions: read-out: IZ
[24] = system: Aspergillus niger; assay: Antifungal activity against Aspergillus niger at 30 ug/ml by paper disc method; conditions: read-out: IZ
[25] = system: Bacillus subtilis; assay: Antibacterial activity against Bacillus subtilis at 30 ug/ml by agar plate diffusion technique; conditions: read-out: IZ

| SMILES | zone of inhibition at 30 µg/mL [1] [mm] | zone of inhibition at 20 µg/mL [2] [mm] | zone of inhibition at 20 µg/mL [3] [mm] | zone of inhibition at 30 µg/mL [4] [mm] | inhibition in vivo at 20 mg/kg [5] [%] | zone of inhibition at 10 µg/mL [6] [mm] | zone of inhibition at 20 µg/mL [7] [mm] | Activity [8] [%] | zone of inhibition at 10 µg/mL [9] [mm] | zone of inhibition at 30 µg/mL [10] [mm] | zone of inhibition at 20 µg/mL [11] [mm] | zone of inhibition at 10 µg/mL [12] [mm] | Activity [13] [%] | inhibition in vivo at 20 mg/kg [14] [%] | zone of inhibition at 10 µg/mL [15] [mm] | zone of inhibition at 10 µg/mL [16] [mm] | zone of inhibition at 20 µg/mL [17] [mm] | zone of inhibition at 10 µg/mL [18] [mm] | Activity [19] [%] | inhibition in vivo at 20 mg/kg [20] [%] | also measured |
| --- | --- | --- | --- | --- | --- | --- | --- | --- | --- | --- | --- | --- | --- | --- | --- | --- | --- | --- | --- | --- | --- |
| COc1ccc(Cc2nnc3sc(-c4cc(C)nc5ccccc45)nn23)cc1OC | 17.5 | 8.8 | 10.1 | 16.6 | 10.2 | 5.26 | 10.2 | 5.96 | 5.48 | 16 | 11.7 | 6.29 | 20.14 | 21.2 | 6.25 | 6.72 | 12 | 5.25 | 11.05 | 13.2 | zone of inhibition at 20 µg/mL [21]: 13 mm; inhibition in vivo at 20 mg/kg [22]: 24.9%; zone of inhibition at 30 µg/mL [23]: 16.1 mm; zone of inhibition at 30 µg/mL [24]: 16.7 mm; zone of inhibition at 30 µg/mL [25]: 16.1 mm |
| Cc1occc1-c1nnc2n1NC(c1cccn1C)S2 (stereo not given) | 13.2 | 7.19 | 7.9 | 11.2 | 14.6 | 4.36 | 7.48 | 7.55 | 4.5 | 12.1 | 6.23 | 4.52 | 21.96 | 21.5 | 4.93 | 4.42 | 8.06 | 4.11 | 16.8 | 18.9 | zone of inhibition at 20 µg/mL [21]: 8.08 mm; inhibition in vivo at 20 mg/kg [22]: 22.4%; zone of inhibition at 30 µg/mL [23]: 13.2 mm; zone of inhibition at 30 µg/mL [24]: 13.7 mm; zone of inhibition at 30 µg/mL [25]: 11.4 mm |
| Cc1occc1-c1nnc2sc(-c3ccnc(F)c3)nn12 | 23.8 | 14.3 | 15.2 | 20.2 | 16.7 | 8.39 | 14.8 | 4.13 | 8.82 | 20.8 | 14.2 | 8.12 | 16.43 | 20.4 | 7.36 | 7.9 | 16.6 | 8.54 | 6.2 | 18.2 | zone of inhibition at 20 µg/mL [21]: 13 mm; inhibition in vivo at 20 mg/kg [22]: 24.4%; zone of inhibition at 30 µg/mL [23]: 21.3 mm; zone of inhibition at 30 µg/mL [24]: 22.7 mm; zone of inhibition at 30 µg/mL [25]: 19.9 mm |
| COc1ccc(Cc2nnc3sc(Cc4c[nH]c5ccccc45)nn23)cc1OC | 10.2 | 8.22 | 8.23 | 12.2 | 16.1 | 4.25 | 7.32 | 13.16 | 4.1 | 12.5 | 7.38 | 4.33 | 31.88 | 28.3 | 5.24 | 4.59 | 7.46 | 4.9 | 25 | 26.8 | zone of inhibition at 20 µg/mL [21]: 9.62 mm; inhibition in vivo at 20 mg/kg [22]: 28.5%; zone of inhibition at 30 µg/mL [23]: 12.4 mm; zone of inhibition at 30 µg/mL [24]: 11.1 mm; zone of inhibition at 30 µg/mL [25]: 12.7 mm |
| COc1ccc(Cc2nnc3n2NC(c2ccco2)S3)cc1OC (stereo not given) | 14.7 | 7.49 | 7.11 | 11.8 | 12 | 3.73 | 6.65 | 5.36 | 5.48 | 14.2 | 7.31 | 3.8 | 25.11 | 21.1 | 4.8 | 3.7 | 10.4 | 4.29 | 17.26 | 17.5 | zone of inhibition at 20 µg/mL [21]: 6.96 mm; inhibition in vivo at 20 mg/kg [22]: 24.6%; zone of inhibition at 30 µg/mL [23]: 12.7 mm; zone of inhibition at 30 µg/mL [24]: 12.3 mm; zone of inhibition at 30 µg/mL [25]: 12.2 mm |
| Cc1occc1-c1nnc2n1NC(c1ccco1)S2 (stereo not given) | 14.8 | 8.04 | 12.3 | 13.3 | 16.4 | 6.67 | 10.7 | 5.68 | 5.41 | 15.2 | 12.3 | 5.33 | 26.14 | 24.1 | 5.21 | 6.67 | 11 | 4.82 | 15.18 | 21.6 | zone of inhibition at 20 µg/mL [21]: 8.12 mm; inhibition in vivo at 20 mg/kg [22]: 25.9%; zone of inhibition at 30 µg/mL [23]: 17.7 mm; zone of inhibition at 30 µg/mL [24]: 14.2 mm; zone of inhibition at 30 µg/mL [25]: 11.3 mm |
| COc1ccc(Cl)c(-c2nnc3sc(-c4ccnc5ccccc45)nn23)c1 | 18 | 14.5 | 13.3 | 18.1 | 11.1 | 7.82 | 13.1 | 7.69 | 6.48 | 18.8 | 13.2 | 7.68 | 23.84 | 18.6 | 6.4 | 7.21 | 13.9 | 8.28 | 17.24 | 14.3 | zone of inhibition at 20 µg/mL [21]: 12.8 mm; inhibition in vivo at 20 mg/kg [22]: 20.9%; zone of inhibition at 30 µg/mL [23]: 18.7 mm; zone of inhibition at 30 µg/mL [24]: 19.1 mm; zone of inhibition at 30 µg/mL [25]: 18.8 mm |
